Results gathered from unrelated publications.
Lines come from different studies, so protocols differ.
Target: Casein kinase I isoform alpha (CSNK1A1, Homo sapiens, UniProt P48729)
One construct used (P48729 1-304): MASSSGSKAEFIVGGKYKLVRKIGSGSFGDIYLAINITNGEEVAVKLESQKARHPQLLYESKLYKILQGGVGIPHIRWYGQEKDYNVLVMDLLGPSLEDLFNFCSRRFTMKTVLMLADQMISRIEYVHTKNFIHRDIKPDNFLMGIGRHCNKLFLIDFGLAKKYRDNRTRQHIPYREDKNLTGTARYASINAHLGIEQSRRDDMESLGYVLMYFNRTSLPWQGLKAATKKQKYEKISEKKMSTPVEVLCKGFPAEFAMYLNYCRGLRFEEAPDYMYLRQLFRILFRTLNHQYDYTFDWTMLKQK

| SMILES | effect on | action | technique | concentration | measurement | value |
| --- | --- | --- | --- | --- | --- | --- |
| C1=C/COCc2cc(ccc2OCCN2CCCC2)Nc2nccc(n2)-c2cccc(c2)COC/1 | binding | – | – | 0.1 µM | remaining binding | 85% |
| COc1ccc2oc(-c3ccc4nc(N)oc4c3)c/c(=N\c3ccccc3NC(=O)CCN)c2c1 | binding | – | – | 1 µM | remaining binding | 102% |
| c1cc(-c2cnn3cc(-c4ccc(OCCN5CCCCC5)cc4)cnc23)ccn1 | binding | – | SPR | – | kon | 2.49e+09 M⁻¹ s⁻¹ |
| Cc1cc(O)c(-c2ccc([C@@H](C)CN(C)C)cc2)c2c1[nH]c(=O)c1sccc12 | enzyme activity | inhibitor | – | 0.1 µM | inhibition | 6.33% |
| CCCCC(=O)Nc1ccc(-c2ccc3ncn(CCC)c(=O)c3c2)cn1 | binding | – | competition with immobilised ligand | 0.5 µM | remaining binding | 89% |
| COc1ccc2[nH]c3c4[nH]c5ccc(OC)cc5c4c4c(c3c2c1)C(=O)NC4=O | binding | – | – | 1 µM | remaining binding | 62% |
| CC(C)S(=O)(=O)c1ccc2nccc(Nc3ccc4sc(C5CCCC5)nc4c3)c2c1 | enzyme activity | inhibitor | – | 1 µM | activity vs control | 103% |
| CC#CC(=O)N1CCC[C@H]1c1nc(-c2ccc(C(=O)Nc3ccccn3)cc2)c2c(N)nccn12 | enzyme activity | inhibitor | – | 1 µM | inhibition | 21% |
| c1cc(Nc2cc(C3CC3)n[nH]2)nc(Nc2ccc3nc[nH]c3c2)n1 | binding | – | SPR | – | kon | 5.43e+08 M⁻¹ s⁻¹ |
| CO[C@@H]1[C@H](N(C)C(=O)c2ccccc2)C[C@H]2O[C@]1(C)n1c3ccccc3c3c4c(c5c6ccccc6n2c5c31)C(=O)NC4 | enzyme activity | inhibitor | – | 1 µM | inhibition | 33% |
| C[C@H]1CC[C@H](n2c3cnccc3c3cnc(Nc4ccc5c(n4)CCN(C(=O)CO)C5)nc32)CC1 | cell-free assay | – | – | 1 µM | remaining signal | 94% |
